The source made the active and inactive calls. No cut-off for these calls is given here.
How the values were obtained:
[1] = biological target: T1, Cyclin-dependent kinase 8 (Homo sapiens, UniProt P49336); experiment: Inhibition of CDK8 (unknown origin)
[2] = biological target: T2, Protein cereblon/Cyclin-dependent kinase 8 (Homo sapiens) (UniProt P49336+Q96SW2); experiment: Induction of CRBN-mediated CDK8 degradation in human Jurkat cells at 0.1 to 1 uM measured after 6 to 24 hrs by immunoblot analysis; format: cell-based
T2 sequence (P49336 whole entry, looked up): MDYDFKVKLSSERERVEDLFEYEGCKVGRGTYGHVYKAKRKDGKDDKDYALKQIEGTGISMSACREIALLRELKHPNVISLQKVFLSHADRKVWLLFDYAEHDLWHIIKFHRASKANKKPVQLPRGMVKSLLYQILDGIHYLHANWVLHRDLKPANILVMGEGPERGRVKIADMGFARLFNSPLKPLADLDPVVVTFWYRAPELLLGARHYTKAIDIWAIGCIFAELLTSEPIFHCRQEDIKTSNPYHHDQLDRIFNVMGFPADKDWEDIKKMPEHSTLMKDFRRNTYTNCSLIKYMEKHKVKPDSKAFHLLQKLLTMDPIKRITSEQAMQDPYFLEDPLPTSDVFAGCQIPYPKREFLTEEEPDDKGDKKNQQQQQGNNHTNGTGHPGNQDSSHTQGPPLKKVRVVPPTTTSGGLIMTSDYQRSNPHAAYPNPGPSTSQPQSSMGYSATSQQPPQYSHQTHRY
T2 sequence (Q96SW2 whole entry, looked up): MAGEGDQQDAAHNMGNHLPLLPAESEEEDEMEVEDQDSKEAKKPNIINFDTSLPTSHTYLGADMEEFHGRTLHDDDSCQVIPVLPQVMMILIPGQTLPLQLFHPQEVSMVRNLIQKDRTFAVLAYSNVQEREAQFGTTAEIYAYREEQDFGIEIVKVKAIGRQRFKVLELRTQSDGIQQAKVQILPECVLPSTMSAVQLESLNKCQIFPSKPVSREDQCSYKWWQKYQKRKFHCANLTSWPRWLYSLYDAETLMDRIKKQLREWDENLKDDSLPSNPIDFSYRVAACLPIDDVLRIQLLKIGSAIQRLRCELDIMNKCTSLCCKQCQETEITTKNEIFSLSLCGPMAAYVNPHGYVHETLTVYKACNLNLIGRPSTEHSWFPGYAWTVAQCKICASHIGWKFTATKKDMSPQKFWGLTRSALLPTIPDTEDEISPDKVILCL
How it was run: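 Jurkat cells were treated with compound at 0.1 or 1 μM. Lysates were collected at 6 and 24 h, and CDK8 protein levels were assessed by immunoblot.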

[3] = biological target: T1, Cyclin-dependent kinase 8; experiment: Inhibition of CDK8 in human HepG2 cells assessed as reduction in IFNgamma-induced STAT1 phosphorylation at S727 measured after 18 hrs by Western blot analysis; format: cell-based
[4] = biological target: T2, Protein cereblon/Cyclin-dependent kinase 8 (Homo sapiens); experiment: Induction of CRBN-mediated CDK8 degradation in human Jurkat cells at 0.1 to 10 uM measured after 24 hrs by immunoblot analysis; format: cell-based
How it was run: (§1)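 Jurkat cells incubated with increasing concentrations (up to 20 μM in the widest series) for 24 h; lysate CDK8 levels read by immunoblot.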

[5] = biological target: T2, Protein cereblon/Cyclin-dependent kinase 8 (Homo sapiens); experiment: Induction of CRBN-mediated CDK8 degradation in human Jurkat cells at 1 uM measured after 6 to 24 hrs by immunoblot analysis; format: cell-based
How it was run: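 Jurkat cells given 0.1 or 1 μM; lysates collected at 6 and 24 h and probed for CDK8 by immunoblot.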

[6] = biological target: T2, Protein cereblon/Cyclin-dependent kinase 8 (Homo sapiens); experiment: Induction of CRBN-mediated CDK8 degradation in wild-type human MOLT4 cells at 5 uM measured after 24 hrs by immunoblot analysis
How it was run: (§2)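 Wild-type Molt4 cells and Molt4 cells with CRISPR/Cas9 deletion of CRBN were treated with increasing concentrations for 24 h; CDK8 in lysates detected by immunoblot.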

[7] = biological target: T1, Cyclin-dependent kinase 8; experiment: Induction of CDK8 degradation in human MOLT4 cells harboring CRBN deletion mutant at 0.1 to 5 uM measured after 24 hrs by immunoblot analysis; format: cell-based; how it was run: as §2
[8] = biological target: T2, Protein cereblon/Cyclin-dependent kinase 8 (Homo sapiens); experiment: Induction of CRBN-mediated CDK8 degradation in human Jurkat cells at 1 uM measured after 6 hrs in presence of proteasome inhibitor bortezomib by immunoblot analysis; format: cell-based
How it was run: (§3)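 Rescue design: Jurkat cells pretreated with bortezomib (10 μM), MLN4924, lenalidomide in excess, or an excess of a CDK8-binding analogue unable to bind CRBN, then exposed to the degrader; CDK8 levels assessed by immunoblot.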

[9] = biological target: T2, Protein cereblon/Cyclin-dependent kinase 8 (Homo sapiens); experiment: Induction of CRBN-mediated CDK8 degradation in human Jurkat cells at 1 uM measured after 6 hrs in presence of neddylation inhibitor MLN4924 by immunoblot analysis; format: cell-based; how it was run: as §3
[10] = biological target: T2, Protein cereblon/Cyclin-dependent kinase 8 (Homo sapiens); experiment: Induction of CRBN-mediated CDK8 degradation in human Jurkat cells at 1 uM measured after 6 hrs in presence of N-((3S,17S)-17-(isoquinolin-7-yl)-10,13-dimethylhexadecahydro-1H-cyclopenta[a]phenanthren-3-yl)-Nmethyl-1-((2-(1-methyl-2,6-dioxopiperidin-3-yl)-1,3-dioxoisoindolin-4-yl)amino)-3,6,9,12-tetraoxapentadecan-15-amide by immunoblot analysis; format: cell-based; how it was run: as §3
[11] = biological target: T2, Protein cereblon/Cyclin-dependent kinase 8 (Homo sapiens); experiment: Induction of CRBN-mediated CDK8 degradation in human Jurkat cells at 1 uM measured after 6 hrs in presence of lenalidomide by immunoblot analysis; format: cell-based; how it was run: as §3
[12] = system: Jurkat; experiment: Effect on CDK8 mRNA levels in human Jurkat cells at 1 uM after 24 hrs by qPCR analysis; format: functional, cell-based
How it was run: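 Jurkat cells exposed to 1 μM or vehicle for 24 h; Cdk8 mRNA quantified by qPCR with two separate Cdk8 primer sets, normalized to Actin.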

[13] = biological target: T2, Protein cereblon/Cyclin-dependent kinase 8 (Homo sapiens); experiment: Induction of CRBN-mediated CDK8 degradation in wild-type human Jurkat cells at 1 to 10 uM measured after 24 hrs by immunoblot analysis; format: cell-based; how it was run: as §1
[14] = biological target: T2, Protein cereblon/Cyclin-dependent kinase 8 (Homo sapiens); experiment: Induction of CRBN-mediated CDK8 degradation in wild-type human Jurkat cells at 20 uM measured after 24 hrs by immunoblot analysis; format: cell-based; how it was run: as §1
[15] = biological target: Protein cereblon/Cyclin-dependent kinase 19 (Homo sapiens) (UniProt Q9BWU1+Q96SW2); experiment: Induction of CRBN-mediated CDK19 degradation in wild-type human Jurkat cells up to 20 uM measured after 24 hrs by immunoblot analysis; format: cell-based
Chain of Protein cereblon/Cyclin-dependent kinase 19 (Homo sapiens) (Q96SW2 whole entry, looked up): as above
Chain of Protein cereblon/Cyclin-dependent kinase 19 (Homo sapiens) (Q9BWU1 whole entry, looked up): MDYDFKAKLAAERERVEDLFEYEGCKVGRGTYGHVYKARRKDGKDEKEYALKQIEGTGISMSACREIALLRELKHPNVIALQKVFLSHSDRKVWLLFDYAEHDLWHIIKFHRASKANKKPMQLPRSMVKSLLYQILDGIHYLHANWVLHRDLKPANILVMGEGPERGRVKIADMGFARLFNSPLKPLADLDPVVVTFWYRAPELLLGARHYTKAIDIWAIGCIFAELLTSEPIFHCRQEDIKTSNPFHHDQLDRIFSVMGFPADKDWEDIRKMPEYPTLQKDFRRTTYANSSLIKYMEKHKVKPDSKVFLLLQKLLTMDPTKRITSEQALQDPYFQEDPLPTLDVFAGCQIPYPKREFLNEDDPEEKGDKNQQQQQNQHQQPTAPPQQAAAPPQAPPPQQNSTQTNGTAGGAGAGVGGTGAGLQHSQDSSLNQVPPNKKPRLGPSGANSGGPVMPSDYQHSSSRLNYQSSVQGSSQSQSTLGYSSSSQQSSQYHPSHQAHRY
How it was run: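 Jurkat cells treated for 24 h; CDK19 protein in cell lysates assessed by immunoblot.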

[16] = biological target: Cyclin-dependent kinase 19 (Homo sapiens, UniProt Q9BWU1); experiment: Induction of CDK19 degradation in human Jurkat cells up to 20 uM measured after 24 hrs by immunoblot analysis
Chain of Cyclin-dependent kinase 19 (Q9BWU1 whole entry): as the sequence (Q9BWU1 whole entry, looked up) above

[17] = biological target: T2, Protein cereblon/Cyclin-dependent kinase 8 (Homo sapiens); experiment: Induction of CRBN-mediated CDK8 degradation in human Jurkat cells up to 10 uM measured after 24 hrs by immunoblot analysis; format: cell-based; how it was run: as §1

T1 sequence (P49336 whole entry): as the sequence (P49336 whole entry, looked up) above

SMILES	IC50 [1] [nM]	further results
C[C@]12CC[C@H]3[C@@H](CC=C4C[C@@H](O)CC[C@@]43C)[C@@H]1CC[C@@H]2c1ccc2cnncc2c1	> 10000	
C[C@]12CC[C@H](O)CC1=CC[C@@H]1[C@@H]2CC[C@]2(C)C(c3ccc4cnncc4c3)=CC[C@@H]12	> 10000	
C[C@]12CC[C@H]3[C@@H](CC=C4C[C@@H](O)CC[C@@]43C)[C@@H]1CC[C@@H]2c1ccc2nc(N)ncc2c1	108	
CN(CCCCCOCCOCCNc1cccc2c1C(=O)N(C1CCC(=O)NC1=O)C2=O)[C@H]1CC[C@@]2(C)[C@@H](CC[C@@H]3[C@@H]2CC[C@]2(C)[C@@H](c4ccc5ccncc5c4)CC[C@@H]32)C1 (stereo partly specified)		Activity [2]: inactive
CN(C)[C@H]1C[C@@]23CC[C@@]4(O2)C(=CC[C@]2(C)C(c5ccc6ccncc6c5)=CCC24)C=C3[C@@H](O)[C@@H]1O (stereo partly specified)		inhibition [3]: Dose-dependent effect
C[C@]12CC[C@H](O)CC1=CC[C@@H]1[C@@H]2CC[C@]2(C)C(c3ccc4[nH]ncc4c3)=CC[C@@H]12	> 10000	
C[C@]12CC[C@H](O)C[C@@H]1CC[C@@H]1[C@@H]2CC[C@]2(C)C(c3ccc4ccncc4c3)=CC[C@@H]12	1010	
C[C@]12CC[C@H](O)CC1=CC[C@@H]1[C@@H]2CC[C@]2(C)C(c3ccc4ccncc4c3)=CC[C@@H]12	164	
C[C@]12CC[C@H](N3CCOCC3)C[C@@H]1CC[C@@H]1[C@@H]2CC[C@]2(C)[C@@H](c3ccc4ccncc4c3)CC[C@@H]12	120	
C[C@]12CC[C@H](O)CC1=CC[C@@H]1[C@@H]2CC[C@]2(C)C(c3ccc4nc(N)ncc4c3)=CC[C@@H]12	2300	
C[C@]12CC[C@H]3[C@@H](CC=C4C[C@@H](O)CC[C@@]43C)[C@@H]1CC[C@@H]2c1ccc2cn[nH]c2c1	> 10000	
C[C@]12CC[C@H](O)CC1=CC[C@@H]1[C@@H]2CC[C@]2(C)C(c3ccc4c(N)n[nH]c4c3)=CC[C@@H]12	1520	
C[C@]12CC[C@H]3[C@@H](CC=C4C[C@@H](O)CC[C@@]43C)[C@@H]1CC[C@@H]2c1ccc2c(N)n[nH]c2c1	682	
C[C@]12CC[C@H](O)C[C@@H]1CC[C@@H]1[C@@H]2CC[C@]2(C)[C@@H](c3ccc4ccncc4c3)CC[C@@H]12	208	
C[C@]12CC[C@H](O)CC1=CC[C@@H]1[C@@H]2CC[C@]2(C)C(c3ccc4cnccc4c3)=CC[C@@H]12	8240	
C[C@]12CC[C@H](n3ccnn3)C[C@@H]1CC[C@@H]1[C@@H]2CC[C@]2(C)[C@@H](c3ccc4ccncc4c3)CC[C@@H]12	24	
CC(=O)N(C)[C@H]1CC[C@@]2(C)[C@@H](CC[C@@H]3[C@@H]2CC[C@]2(C)[C@@H](c4ccc5ccncc5c4)CC[C@@H]32)C1	34	
CN(C)[C@H]1CC[C@@]2(C)[C@@H](CC[C@@H]3[C@@H]2CC[C@]2(C)[C@@H](c4ccc5ccncc5c4)CC[C@@H]32)C1	24	
C[C@]12CC[C@H]3[C@@H](CC=C4C[C@@H](O)CC[C@@]43C)[C@@H]1CC[C@@H]2c1ccc2ccncc2c1	48	
CN(C(=O)CCOCCOCCNc1cccc2c1C(=O)N(C1CCC(=O)NC1=O)C2=O)[C@H]1CC[C@@]2(C)[C@@H](CC[C@@H]3[C@@H]2CC[C@]2(C)[C@@H](c4ccc5ccncc5c4)CC[C@@H]32)C1 (stereo partly specified)	192	Activity [4]: inactive
C[C@]12CC[C@H]3[C@@H](CC=C4C[C@@H](O)CC[C@@]43C)[C@@H]1CC[C@@H]2c1ccc2[nH]ncc2c1	> 10000	
CN[C@H]1CC[C@@]2(C)[C@@H](CC[C@@H]3[C@@H]2CC[C@]2(C)[C@@H](c4ccc5ccncc5c4)CC[C@@H]32)C1	1320	
CN(C)[C@@H]1CC[C@@]2(C)[C@@H](CC[C@@H]3[C@@H]2CC[C@]2(C)[C@@H](c4ccc5ccncc5c4)CC[C@@H]32)C1	64	
C[C@]12CC[C@H]3[C@@H](CC=C4C[C@@H](O)CC[C@@]43C)[C@@H]1CC[C@@H]2c1ccc2cnccc2c1	6000	
CN(C(=O)CCOCCOCCOCCOCCNc1cccc2c1C(=O)N(C1CCC(=O)NC1=O)C2=O)[C@H]1CC[C@@]2(C)[C@@H](CC[C@@H]3[C@@H]2CC[C@]2(C)[C@@H](c4ccc5ccncc5c4)CC[C@@H]32)C1 (stereo partly specified)	159	Activity [5]: Active; Activity [6]: Active; Activity [7]: inactive; Activity [8]: inactive; Activity [9]: inactive; Activity [10]: inactive; Activity [11]: inactive; Activity [12]: inactive; Activity [13]: Active; Activity [14]: inactive; Activity [15]: inactive; Activity [16]: inactive
CN1C(=O)CCC(N2C(=O)c3cccc(NCCOCCOCCOCCOCCC(=O)N(C)[C@H]4CC[C@@]5(C)[C@@H](CC[C@@H]6[C@@H]5CC[C@]5(C)[C@@H](c7ccc8ccncc8c7)CC[C@@H]65)C4)c3C2=O)C1=O (stereo partly specified)	443	Activity [17]: inactive
C[C@]12CC[C@H](O)CC1=CC[C@@H]1[C@@H]2CC[C@]2(C)C(c3ccc4cn[nH]c4c3)=CC[C@@H]12	> 10000	

— ChEMBL document CHEMBL4145630, “Development of Highly Potent and Selective Steroidal Inhibitors and Degraders of CDK8” (ACS Med Chem Lett, 2018)
